Source: PubChem (several laboratories)
An excerpt weighted towards active compounds, which were near 3.3% of everything screened.
Arr AP2 block: inhibitors of human beta-arrestin and AP2 interaction | FITC-arrestin peptide / GST-AP2 beads, flow cytometry; AP2 beta2 appendage carries R879A mutation | inhibition, % at 10 µM | 340,000 compounds, 0.31% hits;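 active = inhibition above a set limit, near 3 SD of compounds lacking own fluorescence, cut at about 54% in these data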;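 also: plate controls were DMSO wells for no effect and 5 µM unlabelled arrestin peptide for full effect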
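System: GST-AP2 R879A glutathione beads. Medium: PBS with 0.05% Tween 20 and 0.1% BSA. Also added: FITC-arrestin peptide, 50 nM. Incubation: 12 min plus 1 h, RT. Measured by: high-throughput flow cytometry of beads, ex 488, em 535 nm. Evaluation: percent drop in bead-associated FITC signal.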
m5-HT2A agonist: activates the mouse 5-HT2A serotonin receptor; P35363; CHO-K1 mHTR2A beta-arrestin complementation, luminescence; percent of 30 µM serotonin response; AID 624169; activation, % at 7.6 µM; 360,000 compounds, 0.66% hits;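 active = activation above a run cutoff, the mean activation of all tested compounds plus 3 SD, cut at about 14% in these data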;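 also: 0% = plate median of compound wells and 100% = 30 µM serotonin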
Lipid droplet: modulators of hepatic lipid droplet formation; AML12 mouse hepatocytes, oleate lipid droplets, BODIPY imaging; inhibition, % at 6.5 µM; 240,000 compounds, 0.4% hits;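 active = lipid droplet intensity inhibited by at least 50%, with more than 500 cells counted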
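System: AML12 hepatocytes (mouse). Probe or stimulus: oleic acid at 100 µM to induce lipid droplet formation. Times: overnight treatment with compound plus oleate. Detection: Image-based BODIPY and DAPI two-channel analysis. Evaluation: percent inhibition of filter-corrected integrated lipid droplet intensity per well.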
PfM18AAP inh: PfM18AAP enzyme inhibition | inhibition, % at 7.35 µM | recombinant PfM18AAP, H-Glu-NHMec fluorogenic cleavage | 290,000 compounds, 1.2% hits;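 active = inhibition above the campaign mean inhibition over all tested compounds plus 3 SD, cut at about 28% in these data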;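 also: 0% = plate median of test compound wells and 100% = 2 mM ZnCl2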
HGIII-sPLA2 inh: Inhibits HGIII-sPLA2 liposome hydrolysis, primary screen; Q9NZ20; QFRET BODIPY PC-A2 liposome hydrolysis, fluorescence; inhibition, % at 12.2 µM; 370,000 compounds, 0.56% hits; AID 743126;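 active = inhibition above mean plus 3 SD of compounds lying within the high and low control bounds, cut at about 19% in these data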;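 also: 0% = median of test compound wells and 100% = no enzyme DMSO wells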
Target sequence (Q9NZ20 whole entry, looked up): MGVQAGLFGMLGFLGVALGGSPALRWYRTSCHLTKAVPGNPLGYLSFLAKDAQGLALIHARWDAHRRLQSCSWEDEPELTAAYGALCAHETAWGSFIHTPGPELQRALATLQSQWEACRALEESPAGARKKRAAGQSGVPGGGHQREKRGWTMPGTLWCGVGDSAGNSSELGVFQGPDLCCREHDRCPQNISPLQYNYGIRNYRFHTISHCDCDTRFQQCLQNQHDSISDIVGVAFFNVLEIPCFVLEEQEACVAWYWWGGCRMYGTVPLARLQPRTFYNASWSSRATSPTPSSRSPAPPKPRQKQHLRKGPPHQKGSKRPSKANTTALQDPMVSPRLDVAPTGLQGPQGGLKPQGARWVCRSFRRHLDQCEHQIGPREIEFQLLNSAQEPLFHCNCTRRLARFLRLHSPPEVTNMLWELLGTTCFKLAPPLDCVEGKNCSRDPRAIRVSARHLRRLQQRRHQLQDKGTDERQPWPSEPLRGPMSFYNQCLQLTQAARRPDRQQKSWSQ
NRP1-CendR mod: NRP-1/CendR interaction modulation. O14786. AID 602438. 360,000 compounds, 0.85% hits. FAM-RPARPAR peptide binding to NRP-1, fluorescence polarization. inhibition, % at 25 µM;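 active = inhibition or corrected inhibition above about 18%, plus a signal ratio from 0.5 to 1.5, limit read from the data, passing the limit was not always enough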
MOR ag counter: activates human mu opioid receptor in HTR2A counterscreen | shares compounds with m5-HT2A agonist | U2OS OPRM1 beta-arrestin PathHunter, luminescence; DMSO 0%, DAMGO 9.3 µM 100% | activation, % at 9.3 µM | 2,300 compounds, 5.3% hits | AID 624380;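 active = mean activation above the mean of DMSO-only wells plus 3 SD, cut at about 0.5% in these data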
HTR2A ag conf: mouse HTR2A agonism confirmed. activation, % at 7.6 µM. shares compounds with m5-HT2A agonist. CHO-K1 PathHunter beta-arrestin recruitment, luminescence; DMSO 0%, 30 µM serotonin 100%. 2,300 compounds, 19% hits. AID 624381;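 active = mean activation across triplicates above the hit threshold derived in the original primary screen, cut at about 15% in these data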
* hit, by the source's call; x = not tested or not shown.

SMILES	Arr AP2 block	m5-HT2A agonist	Lipid droplet	PfM18AAP inh	HGIII-sPLA2 inh	NRP1-CendR mod	MOR ag counter	HTR2A ag conf
COC(=O)Cc1ccc(OC2(C)CCN(Cc3ccccc3OC(F)F)C2)cc1 (configuration not stated)	x	-5	x	x	11	-12	x	x
CC(C)C[C@@H](CN1CCC[C@H]1CN1C(=O)C(=O)NC[C@@H]1Cc1ccccc1)N1C[C@H](Cc2ccc(O)cc2)N(CC2CCCCC2)C(=O)C1=O	x	15*	x	x	-11	0	0	-3
O=C(c1ccc(-c2nnc(Nc3cccc(Cl)c3)c3ccccc23)cc1)N1C[C@H]2C[C@H](C1)c1cccc(=O)n1C2	4	-1	x	3	-3	-14	x	x
CCCNC(=O)c1cc(C2CCCCN2C(=O)CCCc2ccccc2)on1 (configuration not stated)	x	-5	x	x	4	-12	x	x
CCC(C)Sc1ccc([C@@H]2[C@@H]3C(=O)N(CC)C(=O)[C@@H]3[C@]3(C(=O)OC)CCCCN23)cc1 (some centres not stated)	1	-1	x	x	-2	-5	x	x
Cc1ccc(NC(=O)Cc2ccc3c(c2)OCCO3)cc1S(=O)(=O)N1CCCCC1	-18	-7	-36	-5	-40	-12	x	x
CCCCN(Cc1ccccc1)c1ncnc2nc[nH]c12	10	-2	6	-9	x	-17	x	x
CCc1ccc(NC(=O)Cn2nnc(C(=O)NCCc3ccc(OC)c(OC)c3)c2N)cc1	25	17*	-31	-4	-27	-6	0	2
Cc1ccc(-c2nn(-c3ccccc3)cc2CO)o1	12	15*	32	-190	-19	1	-1	-3
O=C(Nc1ccccc1)c1cc([N+](=O)[O-])ccc1Cl	-6	2	15	x	-5	-9	x	x
CC(=O)Nc1cc(NC(C)=O)cc(C(=O)OCC(=O)c2ccc3c(c2)NC(=O)CO3)c1	-9	20*	x	x	3	-9	-1	-4
N#CCC(=O)Nc1ccc(C(=O)OCC(=O)c2ccc3c(c2)NC(=O)CO3)cc1	19	25*	x	x	-57	-63	-1	-4
O=C(N/N=C/c1ccsc1)c1cc2ccccc2o1	-5	-4	-8	1	-4	-13	x	x
CNc1cncc(-c2cnn(CC(C)C)c2)n1	x	-2	x	x	12	19	x	x
Cc1ccc(NC(=O)OC2CC3CC2[C@H]2CCCCN2C3)cc1 (some centres not stated)	x	x	x	x	1	x	x	x
COc1ccc2cc(/C=N/NC(=O)CN(c3ccccc3C)S(=O)(=O)c3ccccc3)c(Cl)nc2c1	10	16*	-10	2	1	-63	-1	-4
CCOc1ccc(OCC(=O)NCc2n[nH]c(=O)c3ccccc23)cc1	0	16*	x	x	3	16	-1	-1
CCN1CCc2nc(NC(=O)c3ccccc3)sc2C1	29	2	8	3	1	-119	x	x
COc1cc(CN2CCN(c3ncccn3)CC2)cc(OC)c1	17	21*	-2	0	-4	-4	-1	121*
CCCCCc1cccc2[nH]cc(-c3ccccc3)c12	x	x	x	x	-8	x	x	x
COC(=O)c1ccc(C(c2c(C)[nH][nH]c2=O)c2c(C)[nH][nH]c2=O)cc1	0	2	-1	15	-20	4	x	x
CCCCNC(=O)C(=O)Nc1cc2c3c(c1)CCC(=O)N3CCC2	44	15*	12	1	1	-9	-1	-4
COC(=O)[C@]1(C)N[C@H](CN(C)C(=O)Nc2ccc(Cl)cc2)[C@@H]2C(=O)N(Cc3ccccc3)C(=O)[C@@H]21	-3	18*	x	x	-5	-4	-1	2
CC(C)c1ccc(NC(=O)Nc2nc(C(N)C3CCCCC3)cs2)cc1 (configuration not stated)	x	1	x	x	7	-4	x	x
